In ChEMBL document CHEMBL3352038, “Discovery of cytotoxic dolastatin 10 analogues with N-terminal modifications” (J Med Chem, 2014):
Non-standard residues stand in square brackets, D forms with d. Residues, ends and D or L forms follow the SMILES beside them. *: point of attachment. Dolaproine = CO[C@@H]([C@@H]1CCCN1)[C@@H](C)C(=O)O; Dil = CC[C@H](C)[C@H](NC)[C@@H](CC(=O)O)OC; Doe = c1ccc(C[C@H](N*)c2nccs2)cc1; X1 = C[C@@H](N*)[C@@H](O)c1ccccc1; NMeV = CN[C@H](C(=O)O)C(C)C; NMeA = CN[C@@H](C)C(=O)O; NMeAib = CNC(C)(C)C(=O)O; Ac5c = NC1(C(=O)O)CCCC1; Ac3c = NC1(C(=O)O)CC1; Aib = CC(C)(N)C(=O)O; Sar = CNCC(=O)O

Tests used:
[1] = test system: BT-474; assay: Cytotoxicity against human BT474 cells assessed as cell viability incubated fore 4 days by MTS assay; format: functional; conditions: BT-474, 96 h
Method in brief: (§1)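 Cells seeded at low density in 96-well plates, dosed next day with 3-fold serial dilutions at 10 concentrations in duplicate. Incubated 4 days at 37C/5% CO2. Viability read by MTS reagent (1.5 h), absorbance at 490 nm. Four-parameter logistic fit. Reported as arithmetic mean GI50 (nM) with standard deviation over n individual runs, each run a duplicate readout.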

[2] = test system: MDA-MB-361; assay: Cytotoxicity against human MDA-MB-361 cells assessed as cell viability incubated fore 4 days by MTS assay; format: functional; conditions: MDA-MB-361, 96 h; method in brief: as §1
[3] = test system: NCI-N87; assay: Cytotoxicity against human NCI-N87 cells assessed as cell viability incubated fore 4 days by MTS assay; format: functional; conditions: NCI-N87, 96 h; method in brief: as §1
[4] = Apparent intrinsic clearance in human liver microsomes at 1 uM; format: ADME; conditions: read-out: CLH(app)
Method in brief: (§2)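 Apparent intrinsic clearance measured at 1 μM substrate in human liver microsomes (μl/min/mg) and in human hepatocytes (μl/min/million cells).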

[5] = test system: Hepatocyte; assay: Apparent intrinsic clearance in human liver hepatocytes at 1 uM; format: ADME, cell-based; method in brief: as §2
[6] = Drug metabolism in monkey liver S9 fraction assessed as formation of glucuronide conjugates; format: ADME, subcellular, Macaca mulatta; conditions: rhesus monkey
[7] = molecular target: Cytochrome P450 3A4 (Homo sapiens, UniProt P08684); assay: Drug metabolism assessed as human recombinant CYP3A4-mediated hydroxylation occurring on N-terminus; format: ADME; conditions: recombinant enzyme
Sequence of Cytochrome P450 3A4 (P08684 whole entry): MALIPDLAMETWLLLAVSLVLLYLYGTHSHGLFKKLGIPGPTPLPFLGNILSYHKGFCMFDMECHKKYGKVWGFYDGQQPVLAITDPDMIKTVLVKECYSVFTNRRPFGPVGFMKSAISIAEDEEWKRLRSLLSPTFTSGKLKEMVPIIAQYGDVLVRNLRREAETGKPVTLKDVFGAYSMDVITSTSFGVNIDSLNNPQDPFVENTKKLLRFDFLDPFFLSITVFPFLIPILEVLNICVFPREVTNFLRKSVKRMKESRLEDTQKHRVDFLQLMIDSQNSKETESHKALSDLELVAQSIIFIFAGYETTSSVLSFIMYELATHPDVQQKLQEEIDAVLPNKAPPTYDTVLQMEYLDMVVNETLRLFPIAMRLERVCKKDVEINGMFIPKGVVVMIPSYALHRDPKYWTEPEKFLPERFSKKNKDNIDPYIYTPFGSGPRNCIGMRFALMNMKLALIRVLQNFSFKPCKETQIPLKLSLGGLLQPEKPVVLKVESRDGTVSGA

[8] = Drug recovery in Han Wistar rat urine at 36 ug/kg, iv bolus dose; format: ADME, organism-based; conditions: 0.036 mg/kg, read-out: Drug recovery
Method in brief: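 Single IV bolus of 36 µg/kg. Fraction of dose recovered in urine (Wistar Han rats, n = 3) and in bile (Sprague-Dawley rats, n = 3).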

[9] = Drug recovery in Han Wistar rat bile at 36 ug/kg, iv bolus dose; format: ADME, organism-based; conditions: 0.036 mg/kg, read-out: Drug recovery
[10] = Drug metabolism in monkey liver S9 fraction assessed as formation of NADPH-dependent oxidative metabolites; format: ADME, subcellular, Macaca mulatta; conditions: rhesus monkey
[11] = Cmax in Han Wistar rat at 20 ug/kg, iv by LC-MS/MS analysis; format: ADME, organism-based; parameters: dose 20 ug/kg, route intravenous; conditions: in vivo, 0.02 mg/kg
Method in brief: (§3)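 Male Wistar Han rats (n = 3), single IV dose of 20 µg/kg. Plasma levels by LC-MS/MS. Cmax, Tmax, AUCt (zero to last measurable concentration), systemic serum clearance, Vss and terminal t1/2 given as mean ± spread.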

[12] = Drug metabolism in rat liver S9 fraction assessed as formation of glucuronide conjugates; format: ADME, subcellular
[13] = Drug metabolism in human liver S9 fraction assessed as formation of amide hydrolysis products; format: ADME, subcellular
[14] = Drug metabolism in human liver S9 fraction assessed as formation of NADPH-dependent oxidative metabolites; format: ADME, subcellular
[15] = Clearance in Han Wistar rat at 20 ug/kg, iv by LC-MS/MS analysis; format: ADME, organism-based; conditions: in vivo, 0.02 mg/kg; method in brief: as §3
[16] = Fraction unbound in monkey plasma at 0.1 uM; format: ADME, cell-free, Macaca mulatta; conditions: rhesus monkey
Method in brief: (§4)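 Plasma protein binding measured at 0.1 uM in monkey, rat and human plasma. Reported as fraction unbound.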

[17] = Fraction unbound in human plasma at 0.1 uM; format: ADME, cell-free; method in brief: as §4
[18] = Drug metabolism in monkey liver S9 fraction assessed as formation of amide hydrolysis products; format: ADME, subcellular, Macaca mulatta; conditions: rhesus monkey
[19] = Half life in Han Wistar rat at 20 ug/kg, iv by LC-MS/MS analysis; format: ADME, organism-based; conditions: in vivo, 0.02 mg/kg; method in brief: as §3
[20] = Drug metabolism in rat liver S9 fraction assessed as formation of amide hydrolysis products; format: ADME, subcellular
[21] = Tmax in Han Wistar rat at 20 ug/kg, iv by LC-MS/MS analysis; format: ADME, organism-based; conditions: in vivo, 0.02 mg/kg; method in brief: as §3
[22] = Volume of distribution at steady state in Han Wistar rat at 20 ug/kg, iv by LC-MS/MS analysis; format: ADME, organism-based; conditions: in vivo, 0.02 mg/kg, read-out: Vdss; method in brief: as §3
[23] = AUCt in Han Wistar rat at 20 ug/kg, iv by LC-MS/MS analysis; format: ADME, organism-based; conditions: plasma, 0.02 mg/kg
Method in brief: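 Male Wistar Han rats (n = 3) received a single IV dose of 20 µg/kg. Serum/plasma concentrations were measured by LC-MS/MS. AUCt was taken from time zero to the last measurable concentration. Values are reported as mean ±.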

[24] = Drug metabolism in rat liver S9 fraction assessed as formation of NADPH-dependent oxidative metabolites; format: ADME, subcellular
[25] = Drug metabolism in human liver S9 fraction assessed as formation of glucuronide conjugates; format: ADME, subcellular
[26] = Fraction unbound in rat plasma at 0.1 uM; format: ADME, cell-free; method in brief: as §4

Compound: CC[C@H](C)[C@@H]([C@@H](CC(=O)N1CCC[C@H]1[C@H](OC)[C@@H](C)C(=O)N[C@@H](Cc1ccccc1)c1nccs1)OC)N(C)C(=O)[C@@H](NC(=O)[C@]1(C)CCCN1)C(C)C
- GI50 [1]: 0.14 nM
- GI50 [2]: 0.2 nM
- GI50 [3]: 0.15 nM

Compound: CC[C@H](C)[C@@H]([C@@H](CC(=O)N1CCC[C@H]1[C@H](OC)[C@@H](C)C(=O)N[C@@H](Cc1ccccc1)c1nccs1)OC)N(C)C(=O)[C@@H](NC(=O)C1(N)CC1)C(C)C (H-[Ac3c]V[Dil][Dolaproine]-Doe)
- GI50 [1]: 2.9 nM
- GI50 [2]: 5.6 nM
- GI50 [3]: 6.4 nM

Compound: CC[C@H](C)[C@@H]([C@@H](CC(=O)N1CCC[C@H]1[C@H](OC)[C@@H](C)C(=O)N[C@@H](Cc1ccccc1)c1nccs1)OC)N(C)C(=O)[C@@H](NC(=O)[C@]1(F)CCNC1)C(C)C
- GI50 [1]: 0.16 nM
- GI50 [2]: 0.25 nM
- GI50 [3]: 0.59 nM

Compound: CC[C@H](C)[C@@H]([C@@H](CC(=O)N1CCC[C@H]1[C@H](OC)[C@@H](C)C(=O)N[C@@H](Cc1ccccc1)c1nccs1)OC)N(C)C(=O)[C@@H](NC(=O)C(C)(C)NC)C(C)C (H-[NMeAib]V[Dil][Dolaproine]-Doe)
- GI50 [1]: 0.045 nM
- GI50 [2]: 0.076 nM
- GI50 [3]: 0.12 nM

Compound: CC[C@H](C)[C@@H]([C@@H](CC(=O)N1CCC[C@H]1[C@H](OC)[C@@H](C)C(=O)N[C@@H](Cc1ccccc1)c1nccs1)OC)N(C)C(=O)[C@@H](NC(=O)[C@@]1(C)CCCCN1)C(C)C
- GI50 [1]: 0.35 nM
- GI50 [2]: 0.4 nM
- GI50 [3]: 0.52 nM

Compound: CC[C@H](C)[C@@H]([C@@H](CC(=O)N1CCC[C@H]1[C@H](OC)[C@@H](C)C(=O)N[C@@H](Cc1ccccc1)c1nccs1)OC)N(C)C(=O)[C@@H](NC(=O)[C@@H](N)C(C)C)C(C)C (H-VV[Dil][Dolaproine]-Doe)
- GI50 [1]: 5.3 nM
- GI50 [2]: 9 nM
- GI50 [3]: 10 nM

Compound: CC[C@H](C)[C@@H]([C@@H](CC(=O)N1CCC[C@H]1[C@H](OC)[C@@H](C)C(=O)N[C@@H](Cc1ccccc1)c1nccs1)OC)N(C)C(=O)[C@@H](NC(=O)[C@@]1(F)CCNC1)C(C)C
- GI50 [1]: 0.29 nM
- GI50 [2]: 0.6 nM
- GI50 [3]: 1.1 nM

Compound: CC[C@H](C)[C@@H]([C@@H](CC(=O)N1CCC[C@H]1[C@H](OC)[C@@H](C)C(=O)N[C@H](C)[C@@H](O)c1ccccc1)OC)N(C)C(=O)[C@@H](NC(=O)[C@@H](NC)C(C)C)C(C)C (H-[NMeV]V[Dil][Dolaproine]-X1)
- GI50 [1]: 0.22 nM
- microsomal CLint at 1 µM [4]: 24 µL/min/mg
- GI50 [2]: 0.49 nM
- CLH(app) [5]: 3 µL/min/mg
- GI50 [3]: 0.54 nM

Compound: CC[C@H](C)[C@@H]([C@@H](CC(=O)N1CCC[C@H]1[C@H](OC)[C@@H](C)C(=O)N[C@@H](Cc1ccccc1)c1nccs1)OC)N(C)C(=O)[C@@H](NC(=O)[C@]1(C)CCCCN1)C(C)C
- GI50 [1]: 0.16 nM
- GI50 [2]: 0.2 nM
- GI50 [3]: 0.25 nM

Compound: CC[C@H](C)[C@@H]([C@@H](CC(=O)N1CCC[C@H]1[C@H](OC)[C@@H](C)C(=O)N[C@@H](Cc1ccccc1)c1nccs1)OC)N(C)C(=O)[C@@H](NC(=O)C1(N)CCCC1)C(C)C (H-[Ac5c]V[Dil][Dolaproine]-Doe)
- GI50 [1]: 0.28 nM
- GI50 [2]: 0.35 nM
- GI50 [3]: 0.33 nM

Compound: CC[C@H](C)[C@@H]([C@@H](CC(=O)N1CCC[C@H]1[C@H](OC)[C@@H](C)C(=O)N[C@@H](Cc1ccccc1)c1nccs1)OC)N(C)C(=O)[C@@H](NC(=O)[C@H](C)NC)C(C)C (H-[NMeA]V[Dil][Dolaproine]-Doe)
- GI50 [1]: 0.23 nM
- GI50 [2]: 0.25 nM
- GI50 [3]: 0.42 nM

Compound: CC[C@H](C)[C@@H]([C@@H](CC(=O)N1CCC[C@H]1[C@H](OC)[C@@H](C)C(=O)N[C@@H](Cc1ccccc1)c1nccs1)OC)N(C)C(=O)[C@@H](NC(=O)CNC)C(C)C (H-[Sar]V[Dil][Dolaproine]-Doe)
- GI50 [1]: 0.49 nM
- GI50 [2]: 0.69 nM
- GI50 [3]: 1.2 nM

Compound: CC[C@H](C)[C@@H]([C@@H](CC(=O)N1CCC[C@H]1[C@H](OC)[C@@H](C)C(=O)N[C@@H](Cc1ccccc1)c1nccs1)OC)N(C)C(=O)[C@@H](NC(=O)[C@@]1(C)CCCN1)C(C)C
- GI50 [1]: 0.11 nM
- GI50 [2]: 0.21 nM
- GI50 [3]: 0.36 nM

Compound: CC[C@H](C)[C@@H]([C@@H](CC(=O)N1CCC[C@H]1[C@H](OC)[C@@H](C)C(=O)N[C@@H](Cc1ccccc1)c1nccs1)OC)N(C)C(=O)[C@@H](NC(=O)C(C)(C)CN)C(C)C
- GI50 [1]: 0.25 nM
- GI50 [2]: 0.81 nM
- GI50 [3]: 1.4 nM

Compound: CC[C@H](C)[C@@H]([C@@H](CC(=O)N1CCC[C@H]1[C@H](OC)[C@@H](C)C(=O)N[C@@H](Cc1ccccc1)c1nccs1)OC)N(C)C(=O)[C@@H](NC(=O)C(C)(C)N)C(C)C (H-[Aib]V[Dil][Dolaproine]-Doe)
- Drug metabolism [6]: metabolite_notdetected
- Drug metabolism [7]: metabolite_detected
- dose excreted [8]: 8%
- dose excreted [9]: 4%
- Drug metabolism [10]: metabolite_detected
- Cmax [11]: 19.4 ng/mL
- GI50 [1]: 0.26 nM
- Drug metabolism [12]: metabolite_notdetected
- Drug metabolism [13]: metabolite_notdetected
- Drug metabolism [14]: metabolite_detected
- clearance [15]: 70 mL/min/kg
- fraction unbound at 0.1 µM [16]: 0.24
- fraction unbound at 0.1 µM [17]: 0.07
- Drug metabolism [18]: metabolite_notdetected
- half-life [19]: 5.85 h
- microsomal CLint at 1 µM [4]: 84 µL/min/mg
- Drug metabolism [20]: metabolite_notdetected
- Tmax [21]: 8.4 min
- GI50 [2]: 0.19 nM
- Vd [22]: 14.7 L/kg
- AUC(0-t) [23]: 4.51 ng·h/mL
- Drug metabolism [24]: metabolite_detected
- Drug metabolism [25]: metabolite_notdetected
- CLH(app) [5]: 21 µL/min/mg
- fraction unbound at 0.1 µM [26]: 0.1
- GI50 [3]: 0.27 nM

Compound: CC[C@H](C)[C@@H]([C@@H](CC(=O)N1CCC[C@H]1[C@H](OC)[C@@H](C)C(=O)N[C@@H](Cc1ccccc1)c1nccs1)OC)N(C)C(=O)[C@@H](NC(=O)[C@@H](NC)C(C)C)C(C)C (H-[NMeV]V[Dil][Dolaproine]-Doe)
- GI50 [1]: 0.12 nM
- microsomal CLint at 1 µM [4]: 48 µL/min/mg
- GI50 [2]: 0.09 nM
- CLH(app) [5]: 11 µL/min/mg
- GI50 [3]: 0.3 nM

Compound: CC[C@H](C)[C@@H]([C@@H](CC(=O)N1CCC[C@H]1[C@H](OC)[C@@H](C)C(=O)N[C@@H](Cc1ccccc1)c1nccs1)OC)N(C)C(=O)[C@@H](NC(=O)C(C)(C)CNC)C(C)C
- GI50 [1]: 0.25 nM
- GI50 [2]: 0.41 nM
- GI50 [3]: 1.1 nM
